Laboratory results published in ChEMBL document CHEMBL1221342, “Synthesis and in vitro antitumor activity of new 4,5-dihydropyrazole derivatives” (Bioorg Med Chem, 2010).

Each compound was assayed on M14 (assay: Growth inhibition of human M14 cells after 48 hrs by SRB assay). Conditions: M14, 48 h.
Format: functional
Summary of the method: (§1)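 NCI 60-cell-line screen. Cells grown in RPMI1640 with 5% fetal calf serum and 2 mM L-glutamine, with inoculum density set by cell line. Preincubated 24 h, then given compound in DMSO at 10^-4 to 10^-8 M (five 10-fold steps) for 48 h continuous exposure. Growth measured by SRB protein assay. GI50, TGI and LC50 reported as –log molar.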

Row | Compound | GI50 [µM]
1 | COc1cc(C2=NNC(c3ccc(N(C)C)cc3)C2)cc(OC)c1OC (stereo unspecified) | 2.51
2 | COc1cc(C2CC(c3cccc(O)c3)=NN2C(C)=O)cc(OC)c1OC (stereo unspecified) | 0.794
3 | COc1cc(C2CC(c3ccc(N(C)C)cc3)=NN2C(C)=O)cc(OC)c1OC (stereo unspecified) | 0.501

Same assay, conditions: M14, 48 h, read-out: pTGI (converted)

Row | Compound | TGI [µM]
4 | COc1cc(C2CC(c3cccc(O)c3)=NN2C(C)=O)cc(OC)c1OC (stereo unspecified) | > 100
5 | COc1cc(C2CC(c3ccc(N(C)C)cc3)=NN2C(C)=O)cc(OC)c1OC (stereo unspecified) | 2.51

What follows are compounds tested on SK-MEL-2 (assay: Growth inhibition of human SK-MEL-2 cells after 48 hrs by SRB assay). Conditions: SK-MEL-2, 48 h.
Format: functional
Summary of the method: as §1

Row | Compound | GI50 [µM]
6 | COc1cc(C2=NNC(c3ccc(N(C)C)cc3)C2)cc(OC)c1OC (stereo unspecified) | 3.16
7 | COc1cc(C2CC(c3cccc(O)c3)=NN2C(C)=O)cc(OC)c1OC (stereo unspecified) | 6.31
8 | COc1cc(C2CC(c3ccc(N(C)C)cc3)=NN2C(C)=O)cc(OC)c1OC (stereo unspecified) | 7.94

Same assay, conditions: SK-MEL-2, 48 h, read-out: pTGI (converted)

Row | Compound | TGI [µM]
9 | COc1cc(C2=NNC(c3ccc(N(C)C)cc3)C2)cc(OC)c1OC (stereo unspecified) | 31.6
10 | COc1cc(C2CC(c3cccc(O)c3)=NN2C(C)=O)cc(OC)c1OC (stereo unspecified) | > 100
11 | COc1cc(C2CC(c3ccc(N(C)C)cc3)=NN2C(C)=O)cc(OC)c1OC (stereo unspecified) | > 100

Each compound was assayed on SNB-75 (assay: Growth inhibition of human SNB75 cells after 48 hrs by SRB assay). Conditions: SNB-75, 48 h.
Format: functional
Summary of the method: as §1

Row | Compound | GI50 [µM]
12 | COc1cc(C2=NNC(c3ccc(N(C)C)cc3)C2)cc(OC)c1OC (stereo unspecified) | 1
13 | COc1cc(C2CC(c3cccc(O)c3)=NN2C(C)=O)cc(OC)c1OC (stereo unspecified) | 0.398
14 | COc1cc(C2CC(c3ccc(N(C)C)cc3)=NN2C(C)=O)cc(OC)c1OC (stereo unspecified) | 0.794

Same assay, conditions: SNB-75, 48 h, read-out: pTGI (converted)

Row | Compound | TGI [µM]
15 | COc1cc(C2=NNC(c3ccc(N(C)C)cc3)C2)cc(OC)c1OC (stereo unspecified) | > 100
16 | COc1cc(C2CC(c3ccc(N(C)C)cc3)=NN2C(C)=O)cc(OC)c1OC (stereo unspecified) | > 100

Each compound was assayed on NCI-H322M (assay: Growth inhibition of human NCI-H322M cells after 48 hrs by SRB assay). Conditions: not given.
Format: functional
Summary of the method: as §1

Row | Compound | GI50 [µM]
17 | COc1cc(C2=NNC(c3ccc(N(C)C)cc3)C2)cc(OC)c1OC (stereo unspecified) | 12.6
18 | COc1cc(C2CC(c3cccc(O)c3)=NN2C(C)=O)cc(OC)c1OC (stereo unspecified) | 3.98
19 | COc1cc(C2CC(c3ccc(N(C)C)cc3)=NN2C(C)=O)cc(OC)c1OC (stereo unspecified) | 3.98

Same assay, conditions: read-out: pTGI (converted)

Row | Compound | TGI [µM]
20 | COc1cc(C2=NNC(c3ccc(N(C)C)cc3)C2)cc(OC)c1OC (stereo unspecified) | > 100
21 | COc1cc(C2CC(c3cccc(O)c3)=NN2C(C)=O)cc(OC)c1OC (stereo unspecified) | > 100
22 | COc1cc(C2CC(c3ccc(N(C)C)cc3)=NN2C(C)=O)cc(OC)c1OC (stereo unspecified) | 63.1

The compounds below were run on SR (assay: Growth inhibition of human SR cells after 48 hrs by SRB assay). Conditions: not given.
Format: functional
Summary of the method: as §1

Row | Compound | GI50 [µM]
23 | COc1cc(C2=NNC(c3ccc(N(C)C)cc3)C2)cc(OC)c1OC (stereo unspecified) | 0.251
24 | COc1cc(C2CC(c3cccc(O)c3)=NN2C(C)=O)cc(OC)c1OC (stereo unspecified) | 0.1
25 | COc1cc(C2CC(c3ccc(N(C)C)cc3)=NN2C(C)=O)cc(OC)c1OC (stereo unspecified) | 0.631

Same assay, conditions: read-out: pTGI (converted)

Row | Compound | TGI [µM]
26 | COc1cc(C2=NNC(c3ccc(N(C)C)cc3)C2)cc(OC)c1OC (stereo unspecified) | 7.94
27 | COc1cc(C2CC(c3cccc(O)c3)=NN2C(C)=O)cc(OC)c1OC (stereo unspecified) | > 100
28 | COc1cc(C2CC(c3ccc(N(C)C)cc3)=NN2C(C)=O)cc(OC)c1OC (stereo unspecified) | > 100

These compounds were tested on HCT-15 (assay: Growth inhibition of human HCT15 cells after 48 hrs by SRB assay). Conditions: HCT-15, 48 h.
Format: functional
Summary of the method: as §1

Row | Compound | GI50 [µM]
29 | COc1cc(C2=NNC(c3ccc(N(C)C)cc3)C2)cc(OC)c1OC (stereo unspecified) | 2.51
30 | COc1cc(C2CC(c3cccc(O)c3)=NN2C(C)=O)cc(OC)c1OC (stereo unspecified) | 0.794
31 | COc1cc(C2CC(c3ccc(N(C)C)cc3)=NN2C(C)=O)cc(OC)c1OC (stereo unspecified) | 0.631

Same assay, conditions: HCT-15, 48 h, read-out: pTGI (converted)

Row | Compound | TGI [µM]
32 | COc1cc(C2=NNC(c3ccc(N(C)C)cc3)C2)cc(OC)c1OC (stereo unspecified) | > 100
33 | COc1cc(C2CC(c3cccc(O)c3)=NN2C(C)=O)cc(OC)c1OC (stereo unspecified) | > 100

Each compound was assayed on SW-620 (assay: Growth inhibition of human SW620 cells after 48 hrs by SRB assay). Conditions: SW-620, 48 h.
Format: functional
Summary of the method: as §1

Row | Compound | GI50 [µM]
34 | COc1cc(C2=NNC(c3ccc(N(C)C)cc3)C2)cc(OC)c1OC (stereo unspecified) | 0.398
35 | COc1cc(C2CC(c3cccc(O)c3)=NN2C(C)=O)cc(OC)c1OC (stereo unspecified) | 0.794
36 | COc1cc(C2CC(c3ccc(N(C)C)cc3)=NN2C(C)=O)cc(OC)c1OC (stereo unspecified) | 0.501

Same assay, conditions: SW-620, 48 h, read-out: pTGI (converted)

Row | Compound | TGI [µM]
37 | COc1cc(C2=NNC(c3ccc(N(C)C)cc3)C2)cc(OC)c1OC (stereo unspecified) | > 100
38 | COc1cc(C2CC(c3cccc(O)c3)=NN2C(C)=O)cc(OC)c1OC (stereo unspecified) | > 100
39 | COc1cc(C2CC(c3ccc(N(C)C)cc3)=NN2C(C)=O)cc(OC)c1OC (stereo unspecified) | > 100

The compounds below were run on SK-MEL-28 (assay: Growth inhibition of human SK-MEL-28 cells after 48 hrs by SRB assay). Conditions: SK-MEL-28, 48 h.
Format: functional
Summary of the method: as §1

Row | Compound | GI50 [µM]
40 | COc1cc(C2=NNC(c3ccc(N(C)C)cc3)C2)cc(OC)c1OC (stereo unspecified) | 15.8
41 | COc1cc(C2CC(c3cccc(O)c3)=NN2C(C)=O)cc(OC)c1OC (stereo unspecified) | 5.01
42 | COc1cc(C2CC(c3ccc(N(C)C)cc3)=NN2C(C)=O)cc(OC)c1OC (stereo unspecified) | 15.8

Same assay, conditions: SK-MEL-28, 48 h, read-out: pTGI (converted)

Row | Compound | TGI [µM]
43 | COc1cc(C2=NNC(c3ccc(N(C)C)cc3)C2)cc(OC)c1OC (stereo unspecified) | > 100
44 | COc1cc(C2CC(c3cccc(O)c3)=NN2C(C)=O)cc(OC)c1OC (stereo unspecified) | > 100
45 | COc1cc(C2CC(c3ccc(N(C)C)cc3)=NN2C(C)=O)cc(OC)c1OC (stereo unspecified) | > 100

What follows are compounds tested on CAKI-1 (assay: Growth inhibition of human Caki1 cells after 48 hrs by SRB assay). Conditions: CAKI-1, 48 h.
Format: functional
Summary of the method: as §1

Row | Compound | GI50 [µM]
46 | COc1cc(C2=NNC(c3ccc(N(C)C)cc3)C2)cc(OC)c1OC (stereo unspecified) | 2.51
47 | COc1cc(C2CC(c3cccc(O)c3)=NN2C(C)=O)cc(OC)c1OC (stereo unspecified) | 2.51
48 | COc1cc(C2CC(c3ccc(N(C)C)cc3)=NN2C(C)=O)cc(OC)c1OC (stereo unspecified) | 0.501

Same assay, conditions: CAKI-1, 48 h, read-out: pTGI (converted)

Row | Compound | TGI [µM]
49 | COc1cc(C2=NNC(c3ccc(N(C)C)cc3)C2)cc(OC)c1OC (stereo unspecified) | > 100
50 | COc1cc(C2CC(c3cccc(O)c3)=NN2C(C)=O)cc(OC)c1OC (stereo unspecified) | > 100
51 | COc1cc(C2CC(c3ccc(N(C)C)cc3)=NN2C(C)=O)cc(OC)c1OC (stereo unspecified) | > 100

Each compound was assayed on 786-0 (assay: Growth inhibition of human 786-0 cells after 48 hrs by SRB assay). Conditions: 786-0, 48 h.
Format: functional
Summary of the method: as §1

Row | Compound | GI50 [µM]
52 | COc1cc(C2=NNC(c3ccc(N(C)C)cc3)C2)cc(OC)c1OC (stereo unspecified) | 2
53 | COc1cc(C2CC(c3cccc(O)c3)=NN2C(C)=O)cc(OC)c1OC (stereo unspecified) | 1.26
54 | COc1cc(C2CC(c3ccc(N(C)C)cc3)=NN2C(C)=O)cc(OC)c1OC (stereo unspecified) | 1.26

Same assay, conditions: 786-0, 48 h, read-out: pTGI (converted)

Row | Compound | TGI [µM]
55 | COc1cc(C2=NNC(c3ccc(N(C)C)cc3)C2)cc(OC)c1OC (stereo unspecified) | > 100
56 | COc1cc(C2CC(c3cccc(O)c3)=NN2C(C)=O)cc(OC)c1OC (stereo unspecified) | 3.98
57 | COc1cc(C2CC(c3ccc(N(C)C)cc3)=NN2C(C)=O)cc(OC)c1OC (stereo unspecified) | 63.1

What follows are compounds tested on NCI-H460 (assay: Cytotoxicity against human NCI-H460 cells after 72 hrs by SRB assay). Conditions: NCI-H460, 72 h.
Format: functional, cell-based
Summary of the method: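 NCI-H460 (ATCC) cells seeded in 96-well plates in growth medium. Scalar drug concentrations added 24 h after plating, then 72 h exposure. Surviving cells stained with sulforhodamine B, OD read at 570 nm. IC50 (50% growth inhibition) fitted from dose–response curves. Mean ± SE of at least three independent experiments.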

Row | Compound | IC50 [µM]
58 | COc1cc(C2=NNC(c3ccc(N(C)C)cc3)C2)cc(OC)c1OC (stereo unspecified) | 1.1
59 | COc1cc(C2CC(c3cccc(O)c3)=NN2C(C)=O)cc(OC)c1OC (stereo unspecified) | 2.3
60 | COc1cc(C2CC(c3ccc(N(C)C)cc3)=NN2C(C)=O)cc(OC)c1OC (stereo unspecified) | 1.8

These compounds were tested on DU-145 (assay: Growth inhibition of human DU145 cells after 48 hrs by SRB assay). Conditions: DU-145, 48 h.
Format: functional
Summary of the method: as §1

Row | Compound | GI50 [µM]
61 | COc1cc(C2=NNC(c3ccc(N(C)C)cc3)C2)cc(OC)c1OC (stereo unspecified) | 2
62 | COc1cc(C2CC(c3cccc(O)c3)=NN2C(C)=O)cc(OC)c1OC (stereo unspecified) | 3.16
63 | COc1cc(C2CC(c3ccc(N(C)C)cc3)=NN2C(C)=O)cc(OC)c1OC (stereo unspecified) | 2

Same assay, conditions: DU-145, 48 h, read-out: pTGI (converted)

Row | Compound | TGI [µM]
64 | COc1cc(C2=NNC(c3ccc(N(C)C)cc3)C2)cc(OC)c1OC (stereo unspecified) | 5.01
65 | COc1cc(C2CC(c3ccc(N(C)C)cc3)=NN2C(C)=O)cc(OC)c1OC (stereo unspecified) | 12.6

The compounds below were run on NCI-H522 (assay: Growth inhibition of human NCI-H522 cells after 48 hrs by SRB assay). Conditions: NCI-H522, 48 h.
Format: functional
Summary of the method: as §1

Row | Compound | GI50 [µM]
66 | COc1cc(C2=NNC(c3ccc(N(C)C)cc3)C2)cc(OC)c1OC (stereo unspecified) | 2
67 | COc1cc(C2CC(c3cccc(O)c3)=NN2C(C)=O)cc(OC)c1OC (stereo unspecified) | 1.58
68 | COc1cc(C2CC(c3ccc(N(C)C)cc3)=NN2C(C)=O)cc(OC)c1OC (stereo unspecified) | 0.631

Same assay, conditions: NCI-H522, 48 h, read-out: pTGI (converted)

Row | Compound | TGI [µM]
69 | COc1cc(C2=NNC(c3ccc(N(C)C)cc3)C2)cc(OC)c1OC (stereo unspecified) | 6.31
70 | COc1cc(C2CC(c3cccc(O)c3)=NN2C(C)=O)cc(OC)c1OC (stereo unspecified) | 39.8
71 | COc1cc(C2CC(c3ccc(N(C)C)cc3)=NN2C(C)=O)cc(OC)c1OC (stereo unspecified) | 7.94
